Assay results: ChEMBL document CHEMBL1255289, “In vitro antifungal activities of isavuconazole (BAL4815), voriconazole, and fluconazole against 1,007 isolates of zygomycete, Candida, Aspergillus, Fusarium, and Scedosporium species” (2008)
Values after ≈ are worked out from the molar mass of the structure shown.

Key:
Format in all cases: functional
[1] = tested on: Aspergillus sp.; test: Antifungal activity against Aspergillus sp. isolates after 48 hrs by CLSI M38-A procedure based assay
Method in brief: (§1)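 Aspergillus isolates tested by CLSI M38-A broth microdilution at final 0.015–16 µg/ml and 35°C. Plates were read macroscopically at 48 h. The MIC was the lowest concentration producing complete inhibition of growth (MIC-0).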

[2] = tested on: Mucor; test: Antifungal activity against Mucor isolates assessed as lowest compound concentration that produced slight growth or approximately 25% of that of growth control after 24 hrs by CLSI M38-A procedure based assay
Method in brief: (§2)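 Clinical isolates were kept at –70°C as spore suspensions in sterile water and subcultured on potato dextrose or Sabouraud agar before testing. Broth microdilution used DMSO stocks in trays stored at –70°C, with final drug 0.015–16 µg/ml.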

[3] = tested on: Pichia kudriavzevii; test: Antifungal activity against Candida krusei isolates after 48 hrs by CLSI M27-A2 procedure based assay
Method in brief: (§3)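 Candida isolates tested by CLSI M27-A2 broth microdilution at final 0.015–16 µg/ml, or 0.125–128 µg/ml for the comparator azole. Incubation was at 35°C with a visual read at 48 h. MIC-2 was the lowest concentration giving a prominent turbidity drop, about 50% growth inhibition.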

[4] = tested on: Absidia; test: Antifungal activity against Absidia isolates assessed as lowest compound concentration that produced complete inhibition of microbial growth after 24 hrs by CLSI M38-A procedure based assay
Method in brief: (§4)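 Zygomycete isolates subcultured on potato dextrose or Sabouraud agar, then tested by CLSI M38-A broth microdilution. Drugs were serially diluted in plates at final 0.015–16 µg/ml and incubated at 35°C. Plates were read by eye at 24 h. MIC-0 was the lowest concentration giving complete growth inhibition.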

[5] = tested on: Aspergillus flavus; test: Antifungal activity against Aspergillus flavus isolates after 48 hrs by CLSI M38-A procedure based assay; conditions: Aspergillus flavus, 48 h; method in brief: as §1
[6] = tested on: Rhizopus; test: Antifungal activity against Rhizopus isolates assessed as lowest compound concentration that produced slight growth or approximately 25% of that of growth control after 24 hrs by CLSI M38-A procedure based assay
Method in brief: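 Rhizopus isolates tested by CLSI M38-A broth microdilution at final 0.015–16 µg/ml, 35°C, read by eye at 24 h.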

[7] = tested on: Scedosporium apiospermum; test: Antifungal activity against Scedosporium apiospermum isolates assessed as lowest compound concentration that produced complete inhibition of microbial growth after 24 hrs by CLSI M38-A procedure based assay; conditions: Scedosporium apiospermum, 24 h
[8] = tested on: Syncephalastrum; test: Antifungal activity against Syncephalastrum isolates assessed as lowest compound concentration that produced complete inhibition of microbial growth after 24 hrs by CLSI M38-A procedure based assay; method in brief: as §4
[9] = tested on: Candida tropicalis; test: Antifungal activity against Candida tropicalis isolates after 48 hrs by CLSI M27-A2 procedure based assay; conditions: Candida tropicalis, 48 h; method in brief: as §3
[10] = tested on: Mucor; test: Antifungal activity against Mucor isolates assessed as lowest compound concentration that produced complete inhibition of microbial growth after 24 hrs by CLSI M38-A procedure based assay; conditions: Mucor, 24 h; method in brief: as §4
[11] = tested on: Lomentospora prolificans; test: Antifungal activity against Scedosporium prolificans isolates assessed as lowest compound concentration that produced complete inhibition of microbial growth after 24 hrs by CLSI M38-A procedure based assay; conditions: Lomentospora prolificans, 24 h
[12] = tested on: Rhizopus; test: Antifungal activity against Rhizopus isolates assessed as lowest compound concentration that produced complete inhibition of microbial growth after 24 hrs by CLSI M38-A procedure based assay; conditions: Rhizopus, 24 h; method in brief: as §4
[13] = tested on: Lomentospora prolificans; test: Antifungal activity against Scedosporium prolificans isolates assessed as lowest compound concentration that produced slight growth or approximately 25% of that of growth control after 24 hrs by CLSI M38-A procedure based assay
[14] = tested on: Fusarium; test: Antifungal activity against Fusarium sp. isolates assessed as lowest compound concentration that produced slight growth or approximately 25% of that of growth control after 24 hrs by CLSI M38-A procedure based assay
[15] = tested on: Scedosporium apiospermum; test: Antifungal activity against Scedosporium apiospermum isolates assessed as lowest compound concentration that produced slight growth or approximately 25% of that of growth control after 24 hrs by CLSI M38-A procedure based assay
[16] = tested on: Cunninghamella; test: Antifungal activity against Cunninghamella isolates assessed as lowest compound concentration that produced complete inhibition of microbial growth after 24 hrs by CLSI M38-A procedure based assay; method in brief: as §4
[17] = tested on: Absidia; test: Antifungal activity against Absidia isolates assessed as lowest compound concentration that produced slight growth or approximately 25% of that of growth control after 24 hrs by CLSI M38-A procedure based assay; method in brief: as §2
[18] = tested on: Candida parapsilosis; test: Antifungal activity against Candida parapsilosis isolates after 48 hrs by CLSI M27-A2 procedure based assay; conditions: Lodderomyces parapsilosis, 48 h; method in brief: as §3
[19] = tested on: Aspergillus niger; test: Antifungal activity against Aspergillus niger isolates after 48 hrs by CLSI M38-A procedure based assay; conditions: Aspergillus niger, 48 h; method in brief: as §1
[20] = tested on: Aspergillus terreus; test: Antifungal activity against Aspergillus terreus isolates after 48 hrs by CLSI M38-A procedure based assay; conditions: Aspergillus terreus, 48 h; method in brief: as §1
[21] = tested on: Candida; test: Antifungal activity against Candida sp. isolates after 48 hrs by CLSI M27-A2 procedure based assay
Method in brief: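 Candida isolates were stored at –70°C as yeast suspensions and subcultured on potato dextrose or Sabouraud agar before use. Broth microdilution used DMSO drug stocks, with final well concentrations of 0.015–16 or 0.125–128 µg/ml depending on the azole. Plates were incubated at 35°C and read macroscopically at 48 h. MIC-2 was the lowest concentration giving a prominent turbidity decrease (~50% growth inhibition).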

[22] = tested on: Cunninghamella; test: Antifungal activity against Cunninghamella isolates assessed as lowest compound concentration that produced slight growth or approximately 25% of that of growth control after 24 hrs by CLSI M38-A procedure based assay; method in brief: as §2
[23] = tested on: Nakaseomyces glabratus; test: Antifungal activity against Candida glabrata isolates after 48 hrs by CLSI M27-A2 procedure based assay; conditions: Nakaseomyces glabratus, 48 h; method in brief: as §3
[24] = tested on: Candida albicans; test: Antifungal activity against Candida albicans isolates after 48 hrs by CLSI M27-A2 procedure based assay; conditions: Candida albicans, 48 h; method in brief: as §3
[25] = tested on: Aspergillus fumigatus; test: Antifungal activity against Aspergillus fumigatus isolates after 48 hrs by CLSI M38-A procedure based assay; conditions: Aspergillus fumigatus, 48 h; method in brief: as §1
[26] = tested on: Syncephalastrum; test: Antifungal activity against Syncephalastrum isolates assessed as lowest compound concentration that produced slight growth or approximately 25% of that of growth control after 24 hrs by CLSI M38-A procedure based assay; method in brief: as §2
[27] = tested on: Fusarium; test: Antifungal activity against Fusarium sp. isolates assessed as lowest compound concentration that produced complete inhibition of microbial growth after 24 hrs by CLSI M38-A procedure based assay; conditions: Fusarium, 24 h

**Q.** What does the source list for `C[C@@H](c1ncncc1F)[C@](O)(Cn1cncn1)c1ccc(F)cc1F` [VORICONAZOLE]?
**A.** MIC [1]: 0.125 µg/mL (≈ 0.358 µM); MIC50 [2]: 16 µg/mL (≈ 45.8 µM); MIC90 [2]: > 16 µg/mL; MIC [3]: 0.125 µg/mL (≈ 0.358 µM); MIC [4]: 4 µg/mL (≈ 11.5 µM); MIC50 [5]: 1 µg/mL (≈ 2.86 µM); MIC90 [5]: 1 µg/mL (≈ 2.86 µM); MIC50 [6]: 8 µg/mL (≈ 22.9 µM); MIC90 [6]: > 16 µg/mL; MIC50 [7]: 0.5 µg/mL (≈ 1.43 µM); MIC90 [7]: 1 µg/mL (≈ 2.86 µM); MIC [8]: 4 µg/mL (≈ 11.5 µM); MIC50 [9]: 0.03 µg/mL (≈ 0.0859 µM); MIC90 [9]: 0.06 µg/mL (≈ 0.172 µM); MIC50 [10]: > 16 µg/mL; MIC90 [10]: > 16 µg/mL; MIC [11]: 16 µg/mL (≈ 45.8 µM); MIC [12]: 8 µg/mL (≈ 22.9 µM); MIC50 [12]: 8 µg/mL (≈ 22.9 µM); MIC90 [12]: 16 µg/mL (≈ 45.8 µM); MIC [13]: 4 µg/mL (≈ 11.5 µM); MIC50 [14]: 4 µg/mL (≈ 11.5 µM); MIC90 [14]: 8 µg/mL (≈ 22.9 µM); MIC50 [15]: 0.25 µg/mL (≈ 0.716 µM); MIC90 [15]: 0.5 µg/mL (≈ 1.43 µM); MIC [16]: > 16 µg/mL; MIC [17]: 4 µg/mL (≈ 11.5 µM); MIC [18]: < 0.015 µg/mL; MIC50 [18]: < 0.015 µg/mL; MIC90 [18]: 0.06 µg/mL (≈ 0.172 µM); MIC50 [19]: 1 µg/mL (≈ 2.86 µM); MIC90 [19]: 1 µg/mL (≈ 2.86 µM); MIC50 [20]: 1 µg/mL (≈ 2.86 µM); MIC90 [20]: 1 µg/mL (≈ 2.86 µM); MIC [21]: 0.006 µg/mL (≈ 0.0172 µM); MIC [22]: 8 µg/mL (≈ 22.9 µM); MIC50 [23]: 0.125 µg/mL (≈ 0.358 µM); MIC90 [23]: 1 µg/mL (≈ 2.86 µM); MIC50 [24]: 0.03 µg/mL (≈ 0.0859 µM); MIC90 [24]: 0.06 µg/mL (≈ 0.172 µM); MIC50 [25]: 0.5 µg/mL (≈ 1.43 µM); MIC90 [25]: 1 µg/mL (≈ 2.86 µM); MIC [26]: 2 µg/mL (≈ 5.73 µM); MIC50 [27]: 4 µg/mL (≈ 11.5 µM); MIC90 [27]: 16 µg/mL (≈ 45.8 µM)
